Results from ChEMBL document CHEMBL1125624, “Identification and exploitation of the sigma-opiate pharmacophore” (J Med Chem, 1991).
pKi: −log10 of the molar value.

Biological target: Sigma non-opioid intracellular receptor 1 (Rattus norvegicus, UniProt Q9R0C9)
Assay: Binding affinity towards sigma opioid receptor was determined in rat cerebral homogenate using [3H]haloperidol as radioligand
How it was run: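 Male Sprague-Dawley rat cerebellum was homogenized in 50 mM Tris-HCl pH 7.7 and spun at 39000g for 15 min, three times in all. At least nine competitor concentrations were run with 1 nM [3H]haloperidol plus 25 nM spiperone (to block D2) on 3 mg wet-weight tissue for 90 min. Nonspecific binding was taken with 10 µM DTG. GF/C filtration, scintillation counting; Ki ± SEM, minimum three determinations.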

Sequence of Sigma non-opioid intracellular receptor 1 (Q9R0C9 whole entry): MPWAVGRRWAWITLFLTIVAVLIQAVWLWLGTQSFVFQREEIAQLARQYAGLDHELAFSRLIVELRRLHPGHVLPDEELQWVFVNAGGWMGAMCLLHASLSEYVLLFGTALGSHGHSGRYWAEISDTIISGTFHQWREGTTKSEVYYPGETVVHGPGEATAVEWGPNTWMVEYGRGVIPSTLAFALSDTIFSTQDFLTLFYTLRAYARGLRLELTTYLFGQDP

Structure (SMILES)	pKi
C[C@H](Cc1ccccc1)NCC1CC1	6.18
C[C@H](Cc1ccccc1)NCCC(=O)c1ccccc1	7.14
C[C@H](Cc1ccccc1)NCCOc1ccccc1	7.49
C[C@@H](Cc1ccccc1)N(C)CCc1ccccc1	7.80
C[C@H](Cc1ccccc1)NCCCc1ccccc1	7.85
C[C@@H](Cc1ccccc1)NCCc1ccccc1	8.32
C[C@H](Cc1ccccc1)NCCc1ccccc1	7.34
CC(Cc1ccccc1)NCCCCc1ccccc1 (racemic)	8.41
CC(N)Cc1ccccc1 (racemic) [AMPHETAMINE]	< 4.30
C[C@H](Cc1ccccc1)NCc1ccccc1 [N-BENZYLAMPHETAMINE]	6.99
